Assay results pooled from the literature.
Compare with care: the assays were run in different laboratories.
PIP5K1C: Phosphatidylinositol 4-phosphate 5-kinase type-1 gamma (PIP5K1C, Homo sapiens, UniProt O60331)
MMP7: Matrilysin (MMP7, Homo sapiens, UniProt P09237)

SMILES | target | test | system | conditions | endpoint | result
COc1ncccc1-c1cnn2ccc(N3CCN(C(=O)OC(C)C)CC3)nc12 | Serine/threonine-protein kinase/endoribonuclease IRE1 (ERN1, Homo sapiens, UniProt O75460) | binding, competition with immobilised ligand |  | 1 µM | remaining binding | 67%
Cc1nn(C)cc1-c1nc2c(N3CCN(Cc4ccc(Cl)cc4)CC3)c(Cl)cnc2[nH]1 | PIP5K1C | binding, competition with immobilised ligand |  | 1 µM | remaining binding | 84%
C#Cc1n[nH]c2c(-c3cn(C(C)c4ccccn4)c(=O)[nH]c3=O)cc(F)cc12 (centres unmarked) | Mitogen-activated protein kinase kinase kinase kinase 3 (MAP4K3, Homo sapiens, UniProt Q8IVH8) | enzyme activity, inhibitor |  | 1 µM | inhibition | 9.1%
CN(C)C(=O)COC(=O)Cc1ccc(OC(=O)c2ccc(NC(=N)N)cc2)cc1 | MMP7 | enzyme activity, inhibitor |  | 10 µM | inhibition | 2%
CCN1CCN(Cc2ccc(NC(=O)c3ccc(C)c(Oc4ccnc5[nH]ccc45)c3)cc2C(F)(F)F)CC1 | Serine/threonine-protein kinase 32C (STK32C, Homo sapiens, UniProt Q86UX6) | target engagement in cells, inhibitor, chemoproteomics | Huh-7 | 1 µM | inhibition | -13.4%
Nc1ncc(-c2nc(N3CCOCC3)nc(N3CCOCC3)n2)c(C(F)F)n1 | PIP5K1C | binding, competition with immobilised ligand |  | 10 µM | remaining binding | 100%
Cc1ccc(-c2cnnc(N3CCC(c4cccc(Cl)c4)C3)n2)o1 (centres unmarked) | Inorganic pyrophosphatase (Mycobacterium tuberculosis, UniProt P9WI55) | enzyme activity, inhibitor |  | 100 µM | inhibition | 45%
CNC(=O)[C@H](Cc1ccccc1)NC(=O)[C@H](CC(C)C)[C@H](CSc1cccs1)C(=O)NO | MMP7 | enzyme activity, inhibitor |  | 1 nM | inhibition | 31%
